Experimental data of several laboratories.
Protocols differ between the studies behind these lines. In brackets after ≈: the same amount, converted by molar mass.

CCCCS(=O)(=O)NCC1COC2(CCN(C(=O)C3(c4ccccc4)CCCC3)CC2)O1 (centres unmarked)
inhibition (Chikungunya virus; viral replication, inhibitor; 40 µM): 95%

O=C(NCc1ccc(F)cc1)c1cn(Cc2ccc(C(F)(F)F)cc2)c2ccc(Oc3ccccc3)cc2c1=O
IC50 (MCF7; cell growth or viability, MTT; 48 h): 4.36 µM

COc1cccc(C=Nc2ccc(SCc3cc(=O)c(O)co3)cc2)c1
IC50 (DPPH scavenging, absorbance; 30 min): 11.6 µM

O=C(Nc1ccc(Cl)cc1)Nc1cccc(-c2cn(Cc3ccc(Br)cc3)nn2)c1
viability (MCF7; cell growth or viability, CCK-8; 50 µM, 48 h): 96.5%

O=c1cc(CSc2ccc(N=Cc3ccccc3[N+](=O)[O-])cc2)occ1O
IC50 (DPPH scavenging, absorbance; 30 min): 14.3 µM

O=C(NCc1ccc(F)cc1)c1cn(Cc2ccc(F)cc2)c2ccc(Oc3ccccc3)cc2c1=O
IC50 (MCF7; cell growth or viability, MTT): ≥ 200 µM

CC(C)C[C@@H](NC(=O)[C@H](C)NC(=O)CNC(=O)[C@@H](NC=O)C(C)C)C(=O)N[C@@H](C)C(=O)N[C@@H](C(=O)N[C@H](C(=O)N[C@@H](C(=O)N[C@@H](Cc1c[nH]c2ccccc12)C(=O)N[C@H](CC(C)C)C(=O)N[C@@H](Cc1cc2ccccc2[nH]1)C(=O)N[C@H](CC(C)C)C(=O)N[C@@H](Cc1c[nH]c2ccccc12)C(=O)N[C@H](CC(C)C)C(=O)N[C@@H](Cc1c[nH]c2ccccc12)C(=O)NCCO)C(C)C)C(C)C)C(C)C
GI50 (MCF7; cell growth or viability, SRB; 48 h): 0.0233 µM

CC(C)(C(=O)N1CCC2(CC1)OCC(CN1CCCCS1(=O)=O)O2)c1ccccc1 (centres unmarked)
inhibition (Chikungunya virus; viral replication, inhibitor; 40 µM): < 50%

O=C(NCc1ccccc1)c1cn(Cc2ccc(C(F)(F)F)cc2)c2ccc(Oc3ccccc3)cc2c1=O
IC50 (MCF7; cell growth or viability, MTT; 48 h): 6.43 µM

Cc1cccc(C=Nc2ccc(SCc3cc(=O)c(O)co3)cc2)c1
IC50 (DPPH scavenging, absorbance; 30 min): 26.7 µM

O=c1c2ccccc2[se]n1-c1ccccc1
IC50 (Chikungunya virus; viral replication; Vero; 24 h): 2.02 µM

CCc1ccccc1C=Nc1ccc(SCc2cc(=O)c(O)co2)cc1
IC50 (DPPH scavenging, absorbance; 30 min): 25.2 µM

O=C(N1CCC2(CC1)OCC(CN1CCCCS1(=O)=O)O2)C1(c2ccc(Cl)cc2)CCCC1 (centres unmarked)
inhibition (Chikungunya virus; viral replication, inhibitor; 40 µM): 55%

O=C(NCc1ccc(C(F)(F)F)cc1)c1cn(Cc2ccc(F)cc2)c2ccc(Oc3ccccc3)cc2c1=O
IC50 (MCF7; cell growth or viability, MTT; 24 h): 109 µM

CCc1ccc(C=Nc2ccc(SCc3cc(=O)c(O)co3)cc2)cc1
IC50 (DPPH scavenging, absorbance; 30 min): 20.5 µM

CC(C)C[C@@H](NC(=O)[C@H](C)NC(=O)CNC(=O)[C@@H](NC=O)C(C)C)C(=O)N[C@@H](C)C(=O)N[C@@H](C(=O)N[C@H](C(=O)N[C@@H](C(=O)N[C@@H](Cc1c[nH]c2ccccc12)C(=O)N[C@H](CC(C)C)C(=O)N[C@@H](Cc1ccc2[nH]ccc2c1)C(=O)N[C@H](CC(C)C)C(=O)N[C@@H](Cc1c[nH]c2ccccc12)C(=O)N[C@H](CC(C)C)C(=O)N[C@@H](Cc1c[nH]c2ccccc12)C(=O)NCCO)C(C)C)C(C)C)C(C)C
GI50 (MCF7; cell growth or viability, SRB; 48 h): 0.106 µM

CC[C@H](C)C[C@H](C)CCCCCCCCC(=O)N[C@H]1C[C@@H](O)[C@@H](NCCN)NC(=O)[C@@H]2[C@@H](O)CCN2C(=O)[C@H]([C@H](O)CCN)NC(=O)[C@H]([C@H](O)[C@@H](O)c2ccc(O)cc2)NC(=O)[C@@H]2C[C@@H](O)CN2C(=O)[C@H]([C@@H](C)O)NC1=O
MFC (Candidozyma auris; microbial killing, broth dilution; 48 h): 8 µg/mL (≈ 7.32 µM)
